Test results: ChEMBL document CHEMBL3804796, “Discovery of Novel 3,3-Disubstituted Piperidines as Orally Bioavailable, Potent, and Efficacious HDM2-p53 Inhibitors” (ACS Med Chem Lett, 2016)
Calls of active or inactive are those of the source. No cut-off for these calls is given here.

System: SJSA-1
Test: Antitumor activity against human SJSA1 cells xenografted in nude mouse assessed as tumor growth inhibition at 100 mg/kg, po qd continuously for 30 days
Format: functional, organism-based
Method in brief: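 Nude mice bearing SJSA-1 osteosarcoma xenografts, 5 per group, dosed orally in 20% HPBCD. Schedules were either continuous daily or intermittent (3 days on, 4 days off), at 100 and 200 mpk. Tumor volume and body weight followed against a vehicle control group.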

## CCC[C@H]1N(C(=O)c2cnccc2C(F)(F)F)CCC[C@@]1(Oc1csc(C(F)(F)F)c1)C(=O)N1CCN(c2ccccc2OCCCC(=O)O)CC1
  TGI: Active
